XiGFP reactiv: activators of X-chromosome reactivation in mouse fibroblasts | XiGFP mouse fibroblasts, % GFP-positive cells imaging, 3 d; cells co-treated with 5-aza-dC sensitizer; scaled so ellipticine positive control = 100% | activation, % at 7.58 µM | actives 0.055% (n = 360,000) | AID 743238;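 active means mean normalized replicate activation at least 10% and every replicate at or above 10%; inconclusive means only one of the two criteria met; inactive means mean below 10% and not all replicates reach 10%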;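 further: 0% = median of on-plate neutral control wells and 100% = ellipticine 6 µM median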
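System: 68-5-11 XiGFP fibroblast line | Buffer or medium: DMEM containing 5-aza-dC | Compound: Single point | Times: Compounds 3 days, fix/stain 15 min at room temperature | Benchmarks: Positive control ellipticine, 6 µM final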
PglD DTNB: PglD (C. jejuni) enzyme inhibition; actives 0.098% (n = 360,000); inhibition, % at 12.5 µM; AID 602405; purified PglD enzyme, DTNB colorimetric CoA detection; in the data active means inhibition above about 16%, passing the limit was not always enough; inconclusive means no clear call, values can overlap the other calls
FGF22 binding: FGF22 (human) thermal shift binding. Q9HCT0. recombinant FGF22 thermal shift, SYPRO orange fluorescence; percent of sucrose octasulfate shift, DMSO zero. activity (Tm shift, normalised), % at 9.99 µM. actives 1.5% (n = 340,000). AID 651658;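 active means mean Tm shift, scaled 0 neutral to 100 positive control, at about 1.3% or above, every replicate too, limit read from the data; inconclusive means no clear call, values can overlap the other calls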
Target sequence (Q9HCT0 whole entry, looked up): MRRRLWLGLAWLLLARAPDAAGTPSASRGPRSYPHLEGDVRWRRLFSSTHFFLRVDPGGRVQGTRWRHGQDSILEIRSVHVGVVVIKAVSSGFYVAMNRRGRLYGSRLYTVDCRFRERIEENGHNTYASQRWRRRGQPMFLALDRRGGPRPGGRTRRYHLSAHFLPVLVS
C2C12 statin: suppression of simvastatin myotoxicity; C2C12 myotubes + simvastatin, ATP luminescence, 48 h; scaled: DMSO 0, geranylgeraniol control 100; actives 0.78% (n = 330,000); rescue of ATP level, % at 7.49 µM;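 active means mean ATP rescue above about 67%, or every replicate alone reaching that limit, limit read from the data, passing the limit was not always enough; inconclusive means no clear call, values can overlap the other calls; inactive means mean under the limit and some replicate under it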;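 further: myotubes were challenged with 10 µM simvastatin during compound exposure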
E-sel inducer: E-selectin induction on HUVECs; HUVEC E-selectin immunofluorescence imaging; normalized: neutral wells 0, TNF-alpha wells 100; activation, % at 7.58 µM; actives 0.37% (n = 260,000); AID 686992;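 active means mean E-selectin-positive cell signal at least 10% of the positive control, reached in at least 60% of replicates, without over 20% cell loss; inconclusive means no rule given, readout overlaps actives, possibly toxicity-flagged; inactive means the rest, including those meeting only one limit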
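Read-out: % PE-positive cells | Test system: HUVEC | Doses: One compound dose added by pin transfer | Buffer or medium: EGM-2 over gelatin coat | Signal: Immunofluorescence imaging | Benchmarks: TNF-alpha, DMSO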
DENV2 CPE: protects cells from dengue virus 2 cytopathic effect. actives 1.7% (n = 350,000). AID 651640. DENV2-infected cells, cytopathic effect rescue, plate reader. CPE inhibition, % at 9.99 µM; in the data active means CPE inhibition above about 20%, passing the limit was not always enough; inconclusive means no clear call, values can overlap the other calls; tested in BHK-21 cells;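 further: 0% = median of neutral control wells and 100% = median of positive control wells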
Active calls of the source: *; ? = inconclusive; nt = not tested or not shown. A selection: hits, their analogues and other compounds. The true share with any hit is near 3.3%.

SMILES	XiGFP reactiv	PglD DTNB	FGF22 binding	C2C12 statin	E-sel inducer	DENV2 CPE
COc1ccc(N(CC(=O)NC2CCCCC2)C(=O)CNC(=O)c2cccs2)cc1	0	-2	0	-33	nt	-7
CO[C@@H]1CN(C)C(=O)c2ccc(NS(=O)(=O)c3cccc(F)c3)cc2OC[C@@H](C)N(C(=O)Cc2cccnc2)C[C@H]1C	0	-2	0	-7	0	82*
CN1c2ccc(Br)cc2[C@@H]2[C@@H](CCN2C(=O)C2CCC2)[C@H]1CO	0	nt	nt	nt	0	-8
COc1ccc(NC(=O)Nc2ccc3c(c2)C(=O)N([C@@H](C)CO)C[C@@H](C)[C@H](CN(C)S(=O)(=O)c2ccc(OC)cc2)O3)cc1	0	3	0	-24	0	28*
COCCOCCn1c(CCCO)nc2ccccc21	nt	-6	nt	82*	nt	nt
CCCOC(=O)c1cc(=O)[nH]c2ccccc12	nt	7	nt	14	nt	nt
O=C1NC(c2ccccc2)=CC(c2ccccc2)N1 (configuration not stated)	0	nt	44*	nt	nt	12
COc1cc(C(=O)OCC(=O)NCc2ccco2)cc(OC)c1OC	nt	9	nt	3	nt	nt
CCCNC(=O)N1CC2(CCN(S(=O)(=O)CC)CC2)c2c(n(C)c3cc(OC)ccc23)[C@@H]1CO	0	nt	0	nt	0	1
C[C@@H](NC(=O)C[C@@H]1C=C[C@H](NC(=O)C2CCC2)[C@@H](CO)O1)c1ccccc1	-1	9	0	0	0	24*
CCN(C(=O)c1cnc(N2CCN(c3ncccn3)CC2)c2ccccc12)c1cccc(Cl)c1	nt	0	nt	110*	nt	nt
COc1cccc(CN2CCN(CCc3ccccc3)C(CCO)C2)c1OC (configuration not stated)	0	nt	44*	nt	nt	?
CC(C(=O)NCc1ccccc1)N1C(=O)C2CC=C(Cl)CC2C1=O (configuration not stated)	nt	1	nt	-3	nt	nt
C[C@@H]1CN([C@H](C)CO)C(=O)c2cc(-c3ccccc3F)cnc2O[C@@H]1CN(C)Cc1ccccc1	0	2	0	11	1	-2
S=c1[nH]cc(-c2ccccc2)n1-c1ccccc1	nt	-6	nt	98*	nt	nt
C[C@H]1CN([C@@H](C)CO)C(=O)c2cccc(NC(=O)c3ccncc3)c2O[C@H]1CN(C)Cc1ccc(C(F)(F)F)cc1	0	7	-1	-2	0	24*
CC1(C)Cc2c(sc(NC(=O)C3CC(Cl)=CCC3C(=O)O)c2C#N)CO1 (configuration not stated)	0	nt	43*	nt	-1	-4
Cc1cccc(C)c1NC(=O)C1(C)CSCC(=O)N1Cc1cccc(C(F)(F)F)c1 (configuration not stated)	0	nt	0	nt	0	34*
COc1ccc(S(=O)(=O)N2CCCC(C(=O)NCCN3CCOCC3)C2)cc1C (configuration not stated)	0	3	43*	-1	0	1
Cc1ccc(S(=O)(=O)N(C)C[C@@H]2OCCCC[C@@H](C)Oc3ccc(NC(=O)NC4CCCCC4)cc3C(=O)N([C@H](C)CO)C[C@H]2C)cc1	0	1	0	nt	0	1
CCCNC(=O)N1C[C@@H](C)[C@H](OC)CN(C)C(=O)c2cc(NC(=O)C3CCC3)ccc2OC[C@@H]1C	1	nt	nt	-2	0	nt
CC(C)C[C@@H](COCc1ccc(Cl)cc1)N1CCN(C(=O)c2ccc(C(F)(F)F)cc2)CCC1=O	0	nt	-1	nt	5	-5
COc1ccc(NC2CC(=O)N(c3cccc([N+](=O)[O-])c3)C2=O)cc1 (configuration not stated)	0	nt	0	-9	nt	-6
CC(C)(O)C#Cc1ccc([C@H]2[C@H]3CN(C(=O)c4ccc(F)cc4)CCCCN3[C@H]2CO)cc1	0	0	0	nt	0	-2
CN(C)C(=O)c1cccc(-c2ccc([C@H]3[C@@H](CO)N4CCCCN(C(=O)C5CCCC5)C[C@@H]34)cc2)c1	nt	2	0	nt	nt	4
SMILES	XiGFP reactiv	PglD DTNB	FGF22 binding	C2C12 statin	E-sel inducer	DENV2 CPE
C[C@@H]1CCCCO[C@@H](CN(C)Cc2ccc(Cl)c(Cl)c2)[C@@H](C)CN([C@@H](C)CO)C(=O)c2cc(NS(=O)(=O)c3ccccc3)ccc2O1	0	0	1	nt	0	23*
CCCC(=O)Nc1ccc2nn(-c3ccc(OC)cc3)nc2c1	0	-4	0	-17	nt	26*
CC1(C)Cc2nc3sc4c(OCc5ccccc5)ncnc4c3cc2CO1	nt	3	nt	74*	nt	nt
NC(=O)NC(=O)COC(=O)CC12CC3CC(CC(C3)C1)C2	0	nt	44*	nt	nt	-6
Cc1ccc(S(=O)(=O)Nc2ccc3c(c2)CC(=O)N([C@H](C)CO)C[C@@H](C)[C@H](CN(C)C(=O)NC(C)C)O3)cc1	2	-11	0	20	0	-5
O=[N+]([O-])c1ccc(N2CCN(S(=O)(=O)c3ccccc3[N+](=O)[O-])CC2)cc1N1CCc2ccccc2C1	0	2	0	-3	nt	112*
CC(C)NC(=O)N[C@@H]1CC[C@@H](CCNC(=O)C2CCOCC2)O[C@H]1CO	0	2	0	6	0	-1
C[C@@H]1CN([C@H](C)CO)C(=O)Cc2cc(NC(=O)c3ccncc3)ccc2O[C@H]1CN(C)S(C)(=O)=O	0	5	0	12	447*	10
Cc1[nH]c2ccccc2c(=O)c1SC(F)(F)C(F)C(F)(F)F (configuration not stated)	nt	-7	nt	104*	nt	nt
C[C@H]1CN([C@@H](C)CO)C(=O)c2cc(NC(=O)CCC(F)(F)F)ccc2O[C@@H]1CN(C)Cc1ccccc1	0	0	0	6	0	1
CO[C@@H]1CN(C)C(=O)c2ccc(NS(=O)(=O)c3ccc(Oc4ccccc4)cc3)cc2OC[C@H](C)NC[C@H]1C	1	0	0	0	0	-5
C[C@H]1CN([C@@H](C)CO)C(=O)Cc2cc(NS(=O)(=O)c3ccc(Cl)cc3)ccc2O[C@H]1CN(C)Cc1ccc(C(=O)Nc2ccccc2N)cc1	0	nt	1	nt	2	5
COc1ccc(NC(=O)Nc2ccc3c(c2)C(=O)N([C@@H](C)CO)C[C@@H](C)[C@@H](CN(C)S(=O)(=O)c2ccc(F)cc2)O3)cc1	0	0	0	-2	37*	-7
COc1ccc(OC)c(S(=O)(=O)NC(=O)C2(C)CCN2C(=O)c2ccco2)c1 (configuration not stated)	0	-7	0	2	0	9

Assay outcomes deposited in PubChem by Broad Institute.
